For 31 compounds, DC50 results are on record in ChEMBL document CHEMBL4602720, “Degradation versus Inhibition: Development of Proteolysis-Targeting Chimeras for Overcoming Statin-Induced Compensatory Upregulation of 3-Hydroxy-3-methylglutaryl Coenzyme A Reductase” (J Med Chem, 2020).

As usually defined, the DC50 is the midpoint of the concentration-degradation curve.

SMILES strings stand for the structures.

The experiment addresses T1, Protein cereblon/3-hydroxy-3-methylglutaryl-coenzyme A reductase (Cricetulus griseus, UniProt P00347+G3H338).
T1 sequence (P00347 whole entry): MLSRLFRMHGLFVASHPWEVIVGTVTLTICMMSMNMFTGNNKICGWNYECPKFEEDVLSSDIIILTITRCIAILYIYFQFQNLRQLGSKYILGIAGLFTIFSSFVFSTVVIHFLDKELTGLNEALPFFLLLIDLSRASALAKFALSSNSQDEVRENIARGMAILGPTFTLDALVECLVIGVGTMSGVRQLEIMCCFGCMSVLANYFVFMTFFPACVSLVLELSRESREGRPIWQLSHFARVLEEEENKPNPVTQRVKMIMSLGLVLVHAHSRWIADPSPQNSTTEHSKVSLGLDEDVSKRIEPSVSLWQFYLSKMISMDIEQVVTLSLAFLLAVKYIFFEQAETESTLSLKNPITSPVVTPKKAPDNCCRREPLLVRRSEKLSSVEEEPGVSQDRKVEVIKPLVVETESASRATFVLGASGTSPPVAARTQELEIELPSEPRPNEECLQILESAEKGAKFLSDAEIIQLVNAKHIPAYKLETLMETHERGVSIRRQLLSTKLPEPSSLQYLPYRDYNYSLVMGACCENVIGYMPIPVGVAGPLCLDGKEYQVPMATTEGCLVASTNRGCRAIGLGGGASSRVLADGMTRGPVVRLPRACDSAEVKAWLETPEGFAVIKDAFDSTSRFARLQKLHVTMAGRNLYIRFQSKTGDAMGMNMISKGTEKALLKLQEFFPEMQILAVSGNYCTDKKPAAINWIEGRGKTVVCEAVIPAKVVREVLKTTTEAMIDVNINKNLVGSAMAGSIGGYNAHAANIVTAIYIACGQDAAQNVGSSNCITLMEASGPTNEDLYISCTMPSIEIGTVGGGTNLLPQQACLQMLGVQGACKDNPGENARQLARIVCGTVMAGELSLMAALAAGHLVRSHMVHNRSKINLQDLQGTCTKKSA
T1 sequence (G3H338 whole entry): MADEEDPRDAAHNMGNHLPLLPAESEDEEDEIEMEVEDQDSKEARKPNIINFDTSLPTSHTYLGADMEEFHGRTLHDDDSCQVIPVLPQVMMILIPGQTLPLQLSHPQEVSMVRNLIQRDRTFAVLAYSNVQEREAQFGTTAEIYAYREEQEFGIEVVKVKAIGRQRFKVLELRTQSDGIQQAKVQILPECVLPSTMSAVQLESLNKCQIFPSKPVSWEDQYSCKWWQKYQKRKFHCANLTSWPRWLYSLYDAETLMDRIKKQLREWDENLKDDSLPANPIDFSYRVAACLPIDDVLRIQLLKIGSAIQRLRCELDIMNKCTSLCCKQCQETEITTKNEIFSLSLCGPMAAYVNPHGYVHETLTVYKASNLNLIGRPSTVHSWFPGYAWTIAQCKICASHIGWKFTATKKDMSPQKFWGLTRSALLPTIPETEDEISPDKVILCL
The experiment is described as follows: Protac activity at CRBN/HMGCR in Insig-1/Insig-2 deficient Chinese hamster SRD15 cells assessed as induction of HMGCR degradation after 16 hrs by immunoblotting analysis. In short, it runs like this: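 SRD15 cells treated with compound at varying concentrations for 16 h, final DMSO ≤0.1%; RIPA lysates (Lowry protein) immunoblotted for HMGCR, densitometry normalized to actin, DMSO set to 1; DC50 = concentration giving 50% loss versus DMSO, fitted to dose-response curve, mean of 3 independent experiments.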
Background: Immunoblotting shows a protein as a band on a membrane.
As for `CC(C)c1c(C(=O)Nc2ccccc2)c(-c2cccc(OCCCCCc3cn(CCOCCOCCOCCNc4ccc5c(c4)C(=O)N(C4CCC(=O)NC4=O)C5=O)nn3)c2)c(-c2ccc(F)cc2)n1CC[C@@H](O)C[C@@H](O)CC(=O)O` (stereo partly specified), the DC50 is more than 3 µM.

On to `CCN1C(=O)CCC(N2C(=O)c3cccc(NCCOCCOCCOCCOCCn4cc(CCCOc5cccc(-c6c(C(=O)Nc7ccccc7)c(C(C)C)n(CC[C@@H](O)C[C@@H](O)CC(=O)O)c6-c6ccc(F)cc6)c5)nn4)c3C2=O)C1=O` (stereo partly specified), for which the DC50 was more than 3 µM.

In the case of `CC(C)c1c(C(=O)Nc2ccccc2)c(-c2cccc(OCCCCCc3cn(CCOCCOCCOCCOCCNc4cccc5c4C(=O)N(C4CCC(=O)NC4=O)C5=O)nn3)c2)c(-c2ccc(F)cc2)n1CC[C@@H](O)C[C@@H](O)CC(=O)O` (stereo partly specified), the DC50 is 0.5 µM.

For `CC(C)c1c(C(=O)Nc2ccccc2)c(-c2cccc(OCCCc3cn(CCCCOCCCc4cccc5c4CN(C4CCC(=O)NC4=O)C5=O)nn3)c2)c(-c2ccc(F)cc2)n1CC[C@@H](O)C[C@@H](O)CC(=O)O` (stereo partly specified), the DC50 was more than 3 µM.

Turning to `CC(C)c1c(C(=O)Nc2ccccc2)c(-c2cccc(OCCCc3cn(CCCCCCCOCC#Cc4cccc5c4CN(C4CCC(=O)NC4=O)C5=O)nn3)c2)c(-c2ccc(F)cc2)n1CC[C@@H](O)C[C@@H](O)CC(=O)O` (stereo partly specified), the DC50 is 0.7 µM.

On to `CC(C)c1c(C(=O)Nc2ccccc2)c(-c2cccc(OCCCc3cn(CCOCC#Cc4cccc5c4CN(C4CCC(=O)NC4=O)C5=O)nn3)c2)c(-c2ccc(F)cc2)n1CC[C@@H](O)C[C@@H](O)CC(=O)O` (stereo partly specified), for which the DC50 is more than 3 µM.

In the case of `CC(C)c1c(C(=O)Nc2ccccc2)c(-c2cccc(OCCCCCc3cn(CCOCCOCCNc4cccc5c4C(=O)N(C4CCC(=O)NC4=O)C5=O)nn3)c2)c(-c2ccc(F)cc2)n1CC[C@@H](O)C[C@@H](O)CC(=O)O` (stereo partly specified), the DC50 is more than 3 µM.

`CC(C)c1c(C(=O)Nc2ccccc2)c(-c2cccc(OCCCCc3cn(CCOCCOCCOCCNc4ccc5c(c4)C(=O)N(C4CCC(=O)NC4=O)C5=O)nn3)c2)c(-c2ccc(F)cc2)n1CC[C@@H](O)C[C@@H](O)CC(=O)O` (stereo partly specified): the DC50 is more than 3 µM.

With `CC(C)c1c(C(=O)Nc2ccccc2)c(-c2cccc(OCCCc3cn(CCOCCOCCNc4cccc5c4C(=O)N(C4CCC(=O)NC4=O)C5=O)nn3)c2)c(-c2ccc(F)cc2)n1CC[C@@H](O)C[C@@H](O)CC(=O)O` (stereo partly specified), the DC50 was more than 3 µM.

For `CC(C)c1c(C(=O)Nc2ccccc2)c(-c2cccc(OCCCCCc3cn(CCOCCOCCOCCOCCOCCNc4cccc5c4C(=O)N(C4CCC(=O)NC4=O)C5=O)nn3)c2)c(-c2ccc(F)cc2)n1CC[C@@H](O)C[C@@H](O)CC(=O)O` (stereo partly specified), the DC50 turned out to be 0.6 µM.

As to `CC(C)c1c(C(=O)Nc2ccccc2)c(-c2cccc(OCCCc3cn(CCOCCNc4cccc5c4C(=O)N(C4CCC(=O)NC4=O)C5=O)nn3)c2)c(-c2ccc(F)cc2)n1CC[C@@H](O)C[C@@H](O)CC(=O)O` (stereo partly specified), the DC50 was more than 3 µM.

Consider `CC(C)c1c(C(=O)Nc2ccccc2)c(-c2cccc(OCCCc3cn(CCOCCOCCOCCNc4cccc5c4C(=O)N(C4CCC(=O)NC4=O)C5=O)nn3)c2)c(-c2ccc(F)cc2)n1CC[C@@H](O)C[C@@H](O)CC(=O)O` (stereo partly specified), for which the DC50 was more than 3 µM.

As to `CC(C)c1c(C(=O)Nc2ccccc2)c(-c2cccc(OCCCc3cn(CCCOCC#Cc4cccc5c4CN(C4CCC(=O)NC4=O)C5=O)nn3)c2)c(-c2ccc(F)cc2)n1CC[C@@H](O)C[C@@H](O)CC(=O)O` (stereo partly specified), the DC50 was more than 3 µM.

Regarding `CC(C)c1c(C(=O)Nc2ccccc2)c(-c2cccc(OCCCc3cn(CCCCCOCC#Cc4cccc5c4CN(C4CCC(=O)NC4=O)C5=O)nn3)c2)c(-c2ccc(F)cc2)n1CC[C@@H](O)C[C@@H](O)CC(=O)O` (stereo partly specified), the DC50 was 0.3 µM.

With `CC(C)c1c(C(=O)Nc2ccccc2)c(-c2cccc(OCCCc3cn(CCCCOCC#Cc4cccc5c4CN(C4CCC(=O)NC4=O)C5=O)nn3)c2)c(-c2ccc(F)cc2)n1CC[C@@H](O)C[C@@H](O)CC(=O)O` (stereo partly specified), the DC50 was more than 3 µM.

As to `CC(C)c1c(C(=O)Nc2ccccc2)c(-c2cccc(OCCCCCc3cn(CCOCCNc4cccc5c4C(=O)N(C4CCC(=O)NC4=O)C5=O)nn3)c2)c(-c2ccc(F)cc2)n1CC[C@@H](O)C[C@@H](O)CC(=O)O` (stereo partly specified), the DC50 stood at 3 µM.

In the case of `CC(C)c1c(C(=O)Nc2ccccc2)c(-c2cccc(OCCCCc3cn(CCOCCNc4cccc5c4C(=O)N(C4CCC(=O)NC4=O)C5=O)nn3)c2)c(-c2ccc(F)cc2)n1CC[C@@H](O)C[C@@H](O)CC(=O)O` (stereo partly specified), the DC50 was more than 3 µM.

Regarding `CC(C)c1c(C(=O)Nc2ccccc2)c(-c2cccc(OCCCCCCCc3cn(CCCCCCCNc4cccc5c4C(=O)N(C4CCC(=O)NC4=O)C5=O)nn3)c2)c(-c2ccc(F)cc2)n1CC[C@@H](O)C[C@@H](O)CC(=O)O` (stereo partly specified), the DC50 turned out to be 0.5 µM.

For the compound `CC(C)c1c(C(=O)Nc2ccccc2)c(-c2cccc(OCCCc3cn(CCOCCOCCOCCOCCOCCNc4cccc5c4C(=O)N(C4CCC(=O)NC4=O)C5=O)nn3)c2)c(-c2ccc(F)cc2)n1CC[C@@H](O)C[C@@H](O)CC(=O)O` (stereo partly specified), the DC50 turned out to be 0.2 µM.

With `CC(C)c1c(C(=O)Nc2ccccc2)c(-c2cccc(OCCCCc3cn(CCOCCOCCOCCOCCOCCNc4cccc5c4C(=O)N(C4CCC(=O)NC4=O)C5=O)nn3)c2)c(-c2ccc(F)cc2)n1CC[C@@H](O)C[C@@H](O)CC(=O)O` (stereo partly specified), the DC50 is more than 3 µM.

On to `CC(C)c1c(C(=O)Nc2ccccc2)c(-c2cccc(OCCCc3cn(CCCCCCCOCCCc4cccc5c4CN(C4CCC(=O)NC4=O)C5=O)nn3)c2)c(-c2ccc(F)cc2)n1CC[C@@H](O)C[C@@H](O)CC(=O)O` (stereo partly specified), for which the DC50 was 0.6 µM.

Turning to `CC(C)c1c(C(=O)Nc2ccccc2)c(-c2cccc(OCCCCCCc3cn(CCCCCCCNc4cccc5c4C(=O)N(C4CCC(=O)NC4=O)C5=O)nn3)c2)c(-c2ccc(F)cc2)n1CC[C@@H](O)C[C@@H](O)CC(=O)O` (stereo partly specified), the DC50 amounted to 0.3 µM.

For the compound `CC(C)c1c(C(=O)Nc2ccccc2)c(-c2cccc(OCCCc3cn(CCCCCCOCC#Cc4cccc5c4CN(C4CCC(=O)NC4=O)C5=O)nn3)c2)c(-c2ccc(F)cc2)n1CC[C@@H](O)C[C@@H](O)CC(=O)O` (stereo partly specified), the DC50 was 0.2 µM.

For the compound `CC(C)c1c(C(=O)Nc2ccccc2)c(-c2cccc(OCCCc3cn(CCCCCOCCCc4cccc5c4CN(C4CCC(=O)NC4=O)C5=O)nn3)c2)c(-c2ccc(F)cc2)n1CC[C@@H](O)C[C@@H](O)CC(=O)O` (stereo partly specified), the DC50 stood at 2.3 µM.

As for `CC(C)c1c(C(=O)Nc2ccccc2)c(-c2cccc(OCCCc3cn(CCOCCCc4cccc5c4CN(C4CCC(=O)NC4=O)C5=O)nn3)c2)c(-c2ccc(F)cc2)n1CC[C@@H](O)C[C@@H](O)CC(=O)O` (stereo partly specified), the DC50 was more than 3 µM.

Turning to `CC(C)c1c(C(=O)Nc2ccccc2)c(-c2cccc(OCCCCc3cn(CCOCCOCCNc4cccc5c4C(=O)N(C4CCC(=O)NC4=O)C5=O)nn3)c2)c(-c2ccc(F)cc2)n1CC[C@@H](O)C[C@@H](O)CC(=O)O` (stereo partly specified), the DC50 was more than 3 µM.

Consider `CC(C)c1c(C(=O)Nc2ccccc2)c(-c2cccc(OCCCCCc3cn(CCOCCOCCOCCNc4cccc5c4C(=O)N(C4CCC(=O)NC4=O)C5=O)nn3)c2)c(-c2ccc(F)cc2)n1CC[C@@H](O)C[C@@H](O)CC(=O)O` (stereo partly specified), for which the DC50 stood at 1.8 µM.

For the compound `CC(C)c1c(C(=O)Nc2ccccc2)c(-c2cccc(OCCCCc3cn(CCOCCOCCOCCOCCNc4cccc5c4C(=O)N(C4CCC(=O)NC4=O)C5=O)nn3)c2)c(-c2ccc(F)cc2)n1CC[C@@H](O)C[C@@H](O)CC(=O)O` (stereo partly specified), the DC50 was determined as 0.4 µM.

For the compound `CC(C)c1c(C(=O)Nc2ccccc2)c(-c2cccc(OCCCCc3cn(CCOCCOCCOCCOCCNc4ccc5c(c4)C(=O)N(C4CCC(=O)NC4=O)C5=O)nn3)c2)c(-c2ccc(F)cc2)n1CC[C@@H](O)C[C@@H](O)CC(=O)O` (stereo partly specified), the DC50 is more than 3 µM.

For `CC(C)c1c(C(=O)Nc2ccccc2)c(-c2cccc(OCCCCCc3cn(CCOCCOCCOCCOCCNc4ccc5c(c4)C(=O)N(C4CCC(=O)NC4=O)C5=O)nn3)c2)c(-c2ccc(F)cc2)n1CC[C@@H](O)C[C@@H](O)CC(=O)O` (stereo partly specified), the DC50 was more than 3 µM.

In the case of `CC(C)c1c(C(=O)Nc2ccccc2)c(-c2cccc(OCCCc3cn(CCCOCCCc4cccc5c4CN(C4CCC(=O)NC4=O)C5=O)nn3)c2)c(-c2ccc(F)cc2)n1CC[C@@H](O)C[C@@H](O)CC(=O)O` (stereo partly specified), the DC50 is more than 3 µM.
